Source: ChEMBL document CHEMBL3272012, “5-(Tetradecyloxy)-2-furancarboxylic acid and related hypolipidemic fatty acid-like alkyloxyarylcarboxylic acids” (J Med Chem, 1977)
One block for each compound: values may come before it.

What was measured:
Rattus norvegicus [1] = assay: Hypolipidemic activity in Wistar rat assessed as reduction in plasma cholesterol level at 351 umol/kg/day administered through diet for 4 days; type: functional; conditions: 96 h
How it was run: (§1)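 Young male Wistar rats, 170-190 g at start, in groups of six, given compound mixed into Purina Lab Chow ad libitum for 4 or 10 days as stated. Daily dose was calculated from food consumption and body weight. Plasma was taken by cardiac puncture at the end and cholesterol measured by automated procedure. Results are % reduction versus a concurrent untreated control group, with Student's t test.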

Rattus norvegicus [2] = assay: Increase in cholesterol level in Wistar rat liver at 351 umol/kg/day administered through diet for 4 days; type: ADME, organism-based; conditions: in vivo, po, 96 h
Rattus norvegicus [3] = assay: Hypolipidemic activity in Wistar rat assessed as reduction in plasma triglyceride level at 351 umol/kg/day administered through diet for 4 days; type: functional; conditions: 96 h
How it was run: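 Young male Wistar rats, 170-190 g at start, six per group, given compound mixed into Purina Lab Chow, fed ad libitum for 4 or 10 days. Daily dose calculated from food consumption and body weight. Rats bled by cardiac puncture at end of treatment. Plasma triglycerides determined by automated procedure. Expressed as percent reduction versus a concurrent untreated control group, Student's t test.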

Rattus norvegicus [4] = assay: Increase in liver weight in Wistar rat at 351 umol/kg/day administered through diet for 4 days; type: ADME, organism-based; conditions: in vivo, po, 96 h
Rattus norvegicus [5] = assay: Increase in liver weight in Wistar rat at 441 umol/kg/day administered through diet for 4 days; type: ADME, organism-based; conditions: in vivo, po, 96 h
Rattus norvegicus [6] = assay: Hypolipidemic activity in Wistar rat assessed as reduction in plasma triglyceride level at 441 umol/kg/day administered through diet for 4 days; type: functional; conditions: 96 h
Rattus norvegicus [7] = assay: Hypolipidemic activity in Wistar rat assessed as reduction in plasma cholesterol level at 441 umol/kg/day administered through diet for 4 days; type: functional; conditions: 96 h
How it was run: (§2)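 Young male Wistar rats, 170-190 g initial weight, groups of six, given compound mixed thoroughly into Purina Lab Chow ad libitum for 4 or 10 days as stated. Daily dose calculated from food consumption and body weight. Bled by cardiac puncture at end of treatment; plasma cholesterol measured by automated procedure. Expressed as percent reduction versus simultaneous untreated control group; Student's t test.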

Rattus norvegicus [8] = assay: Increase in cholesterol level in Wistar rat liver at 441 umol/kg/day administered through diet for 4 days; type: ADME, organism-based; conditions: in vivo, po, 96 h
Rattus norvegicus [9] = assay: Hypolipidemic activity in Wistar rat assessed as reduction in plasma cholesterol level at 1693 umol/kg/day administered through diet for 10 days; type: functional; conditions: 240 h; how it was run: as §1
Rattus norvegicus [10] = assay: Inhibition of cholesterol biosynthesis in meal fed Wistar rat liver assessed as sodium [1-14C]acetate incorporation at 188 mg/kg/day administered through diet for 7 days measured 1 hr after labeled acetate challenge by liquid scintillation spectrometry (reference value: 41.3 +/- 3.2 x 10^-3 dpm); type: functional
Rattus norvegicus [11] = assay: Inhibition of fatty acid biosynthesis in Ad Lib fed Wistar rat liver assessed as sodium [1-14C]acetate incorporation at 261 mg/kg/day administered through diet for 7 days measured 1 hr after labeled acetate challenge by liquid scintillation spectrometry (reference value: 27.2 +/- 4.8 x 10^-3 dpm); type: functional
Rattus norvegicus [12] = assay: Increase in liver weight in Wistar rat at 119 umol/kg/day administered through diet for 10 days; type: ADME, organism-based; conditions: in vivo, po, 240 h
Rattus norvegicus [13] = assay: Hypolipidemic activity in Wistar rat assessed as reduction in plasma triglyceride level at 766 umol/kg/day administered through diet for 10 days; type: functional; conditions: 240 h
Rattus norvegicus [14] = assay: Hypolipidemic activity in Wistar rat assessed as reduction in plasma cholesterol level at 119 umol/kg/day administered through diet for 10 days; type: functional; conditions: 240 h; how it was run: as §1
Rattus norvegicus [15] = assay: Increase in liver weight in Wistar rat at 304 umol/kg/day administered through diet for 10 days; type: ADME, organism-based; conditions: in vivo, po, 240 h
Rattus norvegicus [16] = assay: Inhibition of fatty acid biosynthesis in meal fed Wistar rat liver assessed as sodium [1-14C]acetate incorporation at 188 mg/kg/day administered through diet for 7 days measured 1 hr after labeled acetate challenge by liquid scintillation spectrometry (reference value: 182 +/- 22 x 10^-3 dpm); type: functional
Rattus norvegicus [17] = assay: Hypolipidemic activity in Wistar rat assessed as reduction in plasma triglyceride level at 304 umol/kg/day administered through diet for 10 days; type: functional; conditions: 240 h
How it was run: (§3)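 Young male Wistar rats, 170-190 g initial weight, six per group, fed drug mixed thoroughly into Purina Lab Chow ad libitum for the stated days; daily dose calculated from food consumption and body weight. Bled by cardiac puncture at end; plasma cholesterol and triglycerides by automated procedures, expressed as percent reduction versus simultaneous untreated controls; Student's t test.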

Rattus norvegicus [18] = assay: Inhibition of cholesterol biosynthesis in Ad Lib fed Wistar rat liver assessed as sodium [1-14C]acetate incorporation at 261 mg/kg/day administered through diet for 7 days measured 1 hr after labeled acetate challenge by liquid scintillation spectrometry (reference value: 12.7 +/- 2.6 x 10^-3 dpm); type: functional
Rattus norvegicus [19] = assay: Hypolipidemic activity in Wistar rat assessed as reduction in plasma triglyceride level at 119 umol/kg/day administered through diet for 10 days; type: functional; conditions: 240 h; how it was run: as §3
Rattus norvegicus [20] = assay: Increase in liver weight in Wistar rat at 1693 umol/kg/day administered through diet for 10 days; type: ADME, organism-based; conditions: in vivo, po, 240 h
Rattus norvegicus [21] = assay: Hypolipidemic activity in Wistar rat assessed as reduction in plasma cholesterol level at 766 umol/kg/day administered through diet for 10 days; type: functional; conditions: 240 h
How it was run: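 Young male Wistar rats (initial weight 170-190 g), groups of six, fed compound mixed into Purina Lab Chow ad libitum for 4 or 10 days; daily dose calculated from food consumption and body weight. Bled by cardiac puncture; plasma cholesterol and triglycerides by automated procedures; percent reduction versus simultaneous untreated controls, Student's t test.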

Rattus norvegicus [22] = assay: Hypolipidemic activity in Wistar rat assessed as reduction in plasma triglyceride level at 1693 umol/kg/day administered through diet for 10 days; type: functional; conditions: 240 h; how it was run: as §3
Rattus norvegicus [23] = assay: Hypolipidemic activity in Wistar rat assessed as reduction in plasma cholesterol level at 304 umol/kg/day administered through diet for 10 days; type: functional; conditions: 240 h; how it was run: as §1
Rattus norvegicus [24] = assay: Increase in liver weight in Wistar rat at 766 umol/kg/day administered through diet for 10 days; type: ADME, organism-based; conditions: in vivo, po, 240 h
Rattus norvegicus [25] = assay: Increase in liver weight in Wistar rat at 540 umol/kg/day administered through diet for 4 days; type: ADME, organism-based; conditions: in vivo, po, 96 h
Rattus norvegicus [26] = assay: Hypolipidemic activity in Wistar rat assessed as reduction in plasma cholesterol level at 540 umol/kg/day administered through diet for 4 days; type: functional; conditions: 96 h; how it was run: as §2
Rattus norvegicus [27] = assay: Increase in cholesterol level in Wistar rat liver at 540 umol/kg/day administered through diet for 4 days; type: ADME, organism-based; conditions: in vivo, po, 96 h
Rattus norvegicus [28] = assay: Hypolipidemic activity in Wistar rat assessed as reduction in plasma triglyceride level at 540 umol/kg/day administered through diet for 4 days; type: functional; conditions: 96 h
Rattus norvegicus [29] = assay: Hypolipidemic activity in Wistar rat assessed as reduction in plasma cholesterol level at 437 umol/kg/day administered through diet for 4 days; type: functional; conditions: 96 h; how it was run: as §2
Rattus norvegicus [30] = assay: Increase in liver weight in Wistar rat at 437 umol/kg/day administered through diet for 4 days; type: ADME, organism-based; conditions: in vivo, po, 96 h
Rattus norvegicus [31] = assay: Increase in cholesterol level in Wistar rat liver at 437 umol/kg/day administered through diet for 4 days; type: ADME, organism-based; conditions: in vivo, po, 96 h
Rattus norvegicus [32] = assay: Hypolipidemic activity in Wistar rat assessed as reduction in plasma triglyceride level at 437 umol/kg/day administered through diet for 4 days; type: functional; conditions: 96 h
Rattus norvegicus [33] = assay: Increase in cholesterol level in Wistar rat liver at 362 umol/kg/day administered through diet for 4 days; type: ADME, organism-based; conditions: in vivo, po, 96 h
Rattus norvegicus [34] = assay: Increase in liver weight in Wistar rat at 362 umol/kg/day administered through diet for 4 days; type: ADME, organism-based; conditions: in vivo, po, 96 h

Compound: CCCCCCCCCCCCCCOc1ccc(C(=O)O)s1
Activity (Rattus norvegicus [5]): 4%
inhibition in vivo at 441 µmol/kg (Rattus norvegicus [6]): 83%
inhibition in vivo at 441 µmol/kg (Rattus norvegicus [7]): 54%
Activity (Rattus norvegicus [8]): 1%

Compound: CCOC(=O)C(C)(C)Oc1ccc(Cl)cc1 [CLOFIBRATE]
inhibition in vivo at 1693 µmol/kg (Rattus norvegicus [9]): 41%
Activity (Rattus norvegicus [10]): 43300 dpm
Activity (Rattus norvegicus [11]): 50000 dpm
Activity (Rattus norvegicus [12]): 0%
inhibition in vivo at 766 µmol/kg (Rattus norvegicus [13]): 66%
inhibition in vivo at 119 µmol/kg (Rattus norvegicus [14]): 9%
Activity (Rattus norvegicus [15]): 2%
Activity (Rattus norvegicus [16]): 205000 dpm
inhibition in vivo at 304 µmol/kg (Rattus norvegicus [17]): 48%
Activity (Rattus norvegicus [18]): 4100 dpm
inhibition in vivo at 119 µmol/kg (Rattus norvegicus [19]): 30%
Activity (Rattus norvegicus [20]): 50%
inhibition in vivo at 766 µmol/kg (Rattus norvegicus [21]): 36%
inhibition in vivo at 1693 µmol/kg (Rattus norvegicus [22]): 78%
inhibition in vivo at 304 µmol/kg (Rattus norvegicus [23]): 18%
Activity (Rattus norvegicus [24]): 22%

Compound: CCCCCCCCCCCCCCCCCCCCOc1ccc(C(=O)OC)cc1
Activity (Rattus norvegicus [33]): 0%
Activity (Rattus norvegicus [34]): 4%

Further lines, with some results ahead:

Activity (Rattus norvegicus [2]): 11%
Activity (Rattus norvegicus [4]): 0%
Compound: CCCCCCCC/C=C/CCCCCCCCOc1ccc(C(=O)O)o1
inhibition in vivo at 351 µmol/kg (Rattus norvegicus [1]): 4%
inhibition in vivo at 351 µmol/kg (Rattus norvegicus [3]): 26%

Activity (Rattus norvegicus [25]): 1%
Activity (Rattus norvegicus [27]): 17%
Compound: CCCCCCCCCCOc1ccc(C(=O)O)o1
inhibition in vivo at 540 µmol/kg (Rattus norvegicus [26]): 5%
inhibition in vivo at 540 µmol/kg (Rattus norvegicus [28]): 46%

Activity (Rattus norvegicus [30]): 4%
Activity (Rattus norvegicus [31]): 5%
Compound: CCCCCCCCCCCCCCCCOc1ccc(C(=O)O)o1
inhibition in vivo at 437 µmol/kg (Rattus norvegicus [29]): 24%
inhibition in vivo at 437 µmol/kg (Rattus norvegicus [32]): 25%
